What was measured:
Format in all cases: functional
Paracentrotus lividus [1] = assay: Antiproliferative activity against sea urchin embryo assessed as cleavage arrest after 10 to 15 mins fertilization 45 to 60 mins before first mitotic cycle completion
Procedure, shortened: (§1)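 Phenotypic in vivo assay on fertilized sea urchin eggs, scored for cleavage alteration or arrest. Reported value is the effective threshold concentration (EC), from duplicate measurements.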

Paracentrotus lividus [2] = assay: tubulin-destabilizing activity in sea urchin embryo assessed as embryo spinning treated immediately 8 to 10 hrs after fertilization
Procedure, shortened: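 Free-swimming sea urchin blastulae were treated and monitored for behavioural change. Reported value is the effective threshold concentration (EC), from duplicate measurements.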

Paracentrotus lividus [3] = assay: Antiproliferative activity against sea urchin embryo assessed as cleavage alteration after 10 to 15 mins fertilization 45 to 60 mins before first mitotic cycle completion; procedure, shortened: as §1

SMILES: COc1ccc(C(=O)c2cc3c(c(OC)c2OC)OCO3)cc1O
- EC (Paracentrotus lividus [1]): 4 µM
- EC (Paracentrotus lividus [2]): >5 µM
- EC (Paracentrotus lividus [3]): 1 µM

SMILES: COc1ccc(C(=O)c2cc(OC)c3c(c2OC)OCO3)cc1O
- EC (Paracentrotus lividus [1]): >4 µM
- EC (Paracentrotus lividus [2]): >5 µM
- EC (Paracentrotus lividus [3]): 2 µM

SMILES: COc1ccc(C(=O)c2cc(OC)c3c(c2)OCO3)cc1O
- EC (Paracentrotus lividus [1]): 0.01 µM
- EC (Paracentrotus lividus [2]): 0.1 µM
- EC (Paracentrotus lividus [3]): 0.001 µM

SMILES: COc1ccc(C(=O)c2cc(OC)c(OC)c(OC)c2OC)cc1O
- EC (Paracentrotus lividus [1]): >4 µM
- EC (Paracentrotus lividus [2]): >5 µM
- EC (Paracentrotus lividus [3]): 2 µM

SMILES: COc1ccc(C(=O)c2ccc3c(c2)OCCO3)cc1O
- EC (Paracentrotus lividus [1]): 0.2 µM
- EC (Paracentrotus lividus [2]): >5 µM
- EC (Paracentrotus lividus [3]): 0.1 µM

SMILES: COc1ccc(C(=O)c2ccc3c(c2)OCCO3)cc1
- EC (Paracentrotus lividus [1]): 1 µM
- EC (Paracentrotus lividus [2]): >5 µM
- EC (Paracentrotus lividus [3]): 0.5 µM

SMILES: COc1ccc(/C=C\c2cc(OC)c(OC)c(OC)c2)cc1O [COMBRETASTATIN A4]
- EC (Paracentrotus lividus [1]): 0.01 µM
- EC (Paracentrotus lividus [2]): 0.05 µM
- EC (Paracentrotus lividus [3]): 0.002 µM

SMILES: COc1ccc(/C=C\c2cc(OC)c3c(c2)OCO3)cc1O [Combretastatin A-2]
- EC (Paracentrotus lividus [1]): 0.01 µM
- EC (Paracentrotus lividus [2]): 0.05 µM
- EC (Paracentrotus lividus [3]): 0.002 µM

SMILES: COc1ccc(C(=O)c2cc(OC)c(OC)c(OC)c2)cc1O [PHENSTATIN]
- EC (Paracentrotus lividus [1]): 0.05 µM
- EC (Paracentrotus lividus [2]): 0.5 µM
- EC (Paracentrotus lividus [3]): 0.01 µM

From ChEMBL document CHEMBL1681762, “Application of plant allylpolyalkoxybenzenes in synthesis of antimitotic phenstatin analogues” (2011)
